SUMO1-SIM PPI: modulators of human SUMO1-mediated protein-protein interactions | P63165 | SUMO1 binding to a labelled peptide, TR-FRET, 1 h | inhibition, % at 20 µM | hit rate 0.33% among 360,000; in the data active = inhibition above about 37%
Target sequence (P63165 whole entry, looked up): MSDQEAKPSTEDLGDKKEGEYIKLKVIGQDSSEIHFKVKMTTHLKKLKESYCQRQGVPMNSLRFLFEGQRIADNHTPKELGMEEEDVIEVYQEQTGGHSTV
STEP block: STEP (human) phosphatase inhibition; recombinant STEP, OMFP fluorogenic substrate, fluorescence; inhibition, % at 20 µM; hit rate 0.25% among 360,000; AID 588621;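 active = inhibition at 20 µM, scaled per plate between control wells, above about 37%, limit read from the data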
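Assay system: isolated STEP enzyme / Timing: 20 min at room temperature, dark / Doses: 20 µM, 1% DMSO / Technique: fluorescence intensity, excitation 480 nm, emission 540 nm / Reagent: fluorogenic phosphatase substrate OMFP at 25 µM final / Measure: percent inhibition scaled to no-enzyme and uninhibited-enzyme controls, plate-pattern corrected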
HKDC1 inhibitor: blocks human hexokinase HKDC1 activity | Q2TB90 | recombinant HKDC1, G6PDH/diaphorase resazurin coupled fluorescence | inhibition, % at 20 µM | hit rate 0.16% among 340,000 | AID 493160;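 active = inhibition above about 35% when tested at 20 µM, limit read from the data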
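Material: recombinant HKDC1 hexokinase; Amount: HKDC1 at 5 µg/mL; Medium: Tris pH 8.0 buffer with MgCl2, Tween-20, BSA, BME; Schedule: 90 min reaction incubation at room temperature, dark; Technique: coupled resazurin fluorescence, excitation 525 nm, emission 613 nm.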
Scp1 inh: blocks human Scp-1 phosphatase activity; Recombinant Scp1, phosphopeptide, malachite green phosphate absorbance; inhibition, % at 20 µM; hit rate 0.88% among 340,000; AID 493091;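 active = inhibition above about 50% at 20 µM, limit read from the data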
Target sequence (Q9GZU7 76-261 limits assumed): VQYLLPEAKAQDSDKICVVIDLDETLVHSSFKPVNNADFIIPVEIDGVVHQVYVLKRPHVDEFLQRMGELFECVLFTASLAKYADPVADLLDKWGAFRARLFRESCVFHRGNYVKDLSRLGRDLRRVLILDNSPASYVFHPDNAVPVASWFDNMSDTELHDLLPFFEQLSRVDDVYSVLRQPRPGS
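Test system: SCP-1 phosphatase catalytic domain, residues 76-261 | Compound dosing: One concentration, 20 µM, with 1.0% DMSO | Schedule: 45 min room-temperature reaction, 5 min colour, 30 min stabiliser | Detection: Absorbance at 630 nm | Read-out basis: % inhibition of SCP-1 phosphate liberation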
LMPTP block: LMPTP (human) inhibition; P24666; recombinant LMPTP-A, OMFP fluorogenic substrate, fluorescence intensity; inhibition, % at 20 µM; hit rate 0.22% among 360,000;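 active = compounds that cut the enzyme signal by at least half of the control window in the single-dose screen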
Target sequence (P24666 whole entry, looked up): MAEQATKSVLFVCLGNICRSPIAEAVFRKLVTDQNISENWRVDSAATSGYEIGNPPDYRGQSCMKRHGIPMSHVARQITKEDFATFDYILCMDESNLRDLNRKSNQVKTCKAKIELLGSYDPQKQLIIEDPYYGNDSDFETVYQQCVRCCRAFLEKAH
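Assay system: LMPTP-A enzyme. Input: 0.625 nM LMPTP-A final. Probe or stimulus: 400 µM OMFP. Compound dosing: single 20 µM dose. Schedule: 50 min dark incubation at room temperature. Detection: fluorescence intensity of OMFP turnover product. Read-out: percent inhibition versus substrate-only and uninhibited controls. Benchmarks: no-enzyme low control, uninhibited high control.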
DNMT1 block: inhibitors of human DNMT1; P26358; hit rate 0.83% among 360,000; inhibition (reported as % activation of signal), % at 10 µM; DNMT1 molecular beacon, Hinp1I cleavage, fluorescence; in the data active = inhibition above about 50%
Large screens that a line does not name were inactive. Hits are enriched below; roughly 1.8% of the tested compounds scored in any of these assays.

COC(=O)c1cc(C(=O)OC)n(Cc2ccc(Cl)cc2Cl)n1	none
CCOC(=O)c1ccccc1NC(=O)/C=C/c1cc(OC)c(OC)c(OC)c1	SUMO1-SIM PPI 42.6
CC(C)CCNC(=O)NC(=O)COC(=O)c1cc(S(=O)(=O)N2CCOCC2)ccc1N1CCCCC1	SUMO1-SIM PPI 45
O=[N+]([O-])c1ccccc1N/N=C/c1cccc(O)c1O	SUMO1-SIM PPI 45
CCCC1=NN2C(=N)/C(=C\c3cc(C)n(Cc4ccccc4)c3C)C(=O)N=C2S1	none
O=C(CSc1nnc(NC(=O)c2ccc(F)cc2)s1)NC1CCCC1	none
Cc1noc(C)c1CSCC(=O)Nc1ccccc1N1CCCCC1	none (no result: HKDC1 inhibitor, Scp1 inh)
O=C(Nc1ccc(Cl)cc1)Nc1nnc(-c2ccncc2)s1	LMPTP block 60
COc1ccc(NC(=O)c2cc(-c3ccco3)nc3ccccc23)cc1	none
Cc1cccc(-n2nc3c(c2NC(=O)c2ccco2)CSC3)c1C	DNMT1 block 87
COc1cc(C(=O)NCCOc2ccc(F)cc2)c(Br)c(OC)c1OC	none
CCOC(=O)/C=C1\CC(C(=O)OCC)Oc2ccccc21 (stereo not drawn)	none
CC(=O)N1CCN(c2nnc(-c3ccccc3)c3ccccc23)CC1	none
O=C1c2cccc3cccc(c23)C(=O)C1(O)O	LMPTP block 57
CCCC(=O)NNC(=O)Nc1ccccc1	none
COCCCN1C(=O)C(O)=C(C(=O)c2ccco2)C1c1ccccc1 (stereo not drawn)	none
O=c1/c(=C\c2cc([N+](=O)[O-])cc([N+](=O)[O-])c2O)sc2nc3ccccc3n12	Scp1 inh 80
O=C(CCN1C(=O)/C(=C\C=C\c2ccccc2)SC1=S)Nc1ccc(C(=O)O)cc1	STEP block 87, Scp1 inh 88, LMPTP block 83
CCN1CCN(S(=O)(=O)c2cc3c(cc2Cl)NC(=O)CO3)CC1	none
Cc1cc(C)c2nc(C)cc(N/N=C/c3ccc(O)cc3)c2c1	LMPTP block 69, DNMT1 block 62
O=C(CNc1ccc(Cl)c(C(F)(F)F)c1)N1CCN(S(=O)(=O)c2ccccc2)CC1	Scp1 inh 69
Cc1cccc(NC(=O)CSCC(=O)Nc2ccccc2N2CCCC2)c1	none
CC1(C)CC(Nc2ccc(Nc3ccccc3)cc2)CC(C)(C)N1	none
O=C1CCCN1CCCNc1nc(NCc2ccccc2)nc2ccsc12	LMPTP block 67.5 (no result: HKDC1 inhibitor, Scp1 inh)
Cc1[nH]ccc2cc3nc4ccccc4c3cc12	LMPTP block 86 (no result: HKDC1 inhibitor, Scp1 inh)
O=C(N/N=C/c1ccc(OC(=O)c2ccco2)cc1)c1ccncc1	none
CCn1cc(/C=C/c2cc[n+](C)cc2)c2ccccc21	Scp1 inh 68
CN(C)CCN1CCN(C2CN(Cc3cn(Cc4ccc(F)cc4)nn3)S(=O)(=O)C2)CC1 (stereo not drawn)	none (no result: STEP block, HKDC1 inhibitor, Scp1 inh, DNMT1 block)
COc1ccc(C2c3c(oc4ccccc4c3=O)C(=O)N2CCN2CCOCC2)cc1OC (stereo not drawn)	none
COc1cc(/C=N/NC(=O)c2cc(O)cc(O)c2)ccc1OC(=O)c1ccccc1	STEP block 67, Scp1 inh 62, DNMT1 block 77
COc1ccc(/C=C2\SC(=S)N(CCC(=O)Nc3ccc(C(=O)O)cc3)C2=O)cc1OC	STEP block 85, Scp1 inh 95
CCN(CC(=O)Nc1ccccc1C(F)(F)F)C(=O)c1cc2c(s1)CCCCC2	none
CCCc1cc(=O)oc2cc(C)cc(OCc3nn[nH]n3)c12	none
Cn1c(=O)c(N)c2c3c(c(Br)ccc31)C(=O)c1ccccc1-2	DNMT1 block 155.0
Cn1c2ccccc2c(=O)c2ccc(-c3ccc4c(c3)OCO4)cc21	none
O=C(OCc1ccccc1)N1CCCC2CC1c1ccccc12 (stereo not drawn)	none (no result: HKDC1 inhibitor, Scp1 inh)
COc1ccc(S(=O)(=O)NCCN2CCOCC2)c2ccccc12	none
Cc1cnc(C=NNC(N)=S)c2cccc(N)c12	SUMO1-SIM PPI 107.5, STEP block 97.1, Scp1 inh 83.9, LMPTP block 85.9, DNMT1 block 114.0
CCCCn1c(NC(=O)c2ccc(Br)o2)c(S(=O)(=O)c2ccccc2)c2nc3ccccc3nc21	SUMO1-SIM PPI 46.7

Bioassay records deposited in PubChem by Sanford-Burnham Center for Chemical Genomics.
